Measured values taken from ChEMBL document CHEMBL1921722, “In vitro and in vivo evaluation of select kahalalide F analogs with antitumor and antifungal activities” (Bioorg Med Chem, 2011).
≈ marks a conversion by molar mass, not a printed value. Calls of active or inactive are those of the source.

Key:
[1] = system: ACHN; experiment: Cytotoxicity against human ACHN cells assessed as cell growth at 80 uM by sulforhodamine B assay relative to control; format: functional; conditions: read-out: Activity
Outline: (§1)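 Run at NCI in the DTP 60-cell-line human tumor panel by standard procedure. Compounds were first screened at a single concentration, then tested at five tenfold-spaced concentrations. GI50 is the concentration reducing treated-cell growth to half that of untreated controls; TGI is the concentration completely halting growth.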

[2] = system: TK-10; experiment: Cytotoxicity against human TK10 cells assessed as cell growth at 8 nM by sulforhodamine B assay relative to control; format: functional; conditions: read-out: Activity
[3] = system: U-251; experiment: Cytotoxicity against human U251 cells assessed as cell growth at 80 uM by sulforhodamine B assay relative to control; format: functional; conditions: read-out: Activity
[4] = system: HCC 2998; experiment: Cytotoxicity against human HCC2998 cells assessed as cell growth at 8 uM by sulforhodamine B assay relative to control; format: functional; conditions: read-out: Activity
[5] = system: NCI-H23; experiment: Cytotoxicity against human NCI-H23 cells assessed as cell growth at 8 nM by sulforhodamine B assay relative to control; format: functional; conditions: read-out: Activity
[6] = system: Aspergillus fumigatus; experiment: Antimicrobial activity against Aspergillus fumigatus ATCC 90906 by CLSI method; format: functional, organism-based
[7] = system: 786-0; experiment: Cytotoxicity against human 786-0 cells by sulforhodamine B assay; format: functional; outline: as §1
[8] = system: T47D; experiment: Cytotoxicity against human T47D cells assessed as cell growth at 8 nM by sulforhodamine B assay relative to control; format: functional; conditions: read-out: Activity
[9] = system: SN12C; experiment: Cytotoxicity against human SN12C cells assessed as cell growth at 8 nM by sulforhodamine B assay relative to control; format: functional; conditions: read-out: Activity
[10] = system: MOLT-4; experiment: Cytotoxicity against human MOLT4 cells assessed as cell growth at 80 uM by sulforhodamine B assay relative to control; format: functional; conditions: read-out: Activity
[11] = system: MOLT-4; experiment: Cytotoxicity against human MOLT4 cells by sulforhodamine B assay; format: functional
Outline: (§2)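 NCI Developmental Therapeutics Program 60-cell-line human tumor panel screen, run at NCI. A single-concentration pre-screen was followed by a five-concentration dose-response in 10-fold steps. GI50 is the concentration that reduces growth of treated cells to half that of untreated control cells. TGI is the concentration that completely halts growth.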

[12] = system: A498; experiment: Cytotoxicity against human A498 cells by sulforhodamine B assay; format: functional; outline: as §1
[13] = system: SN12C; experiment: Cytotoxicity against human SN12C cells assessed as cell growth at 8 uM by sulforhodamine B assay relative to control; format: functional; conditions: read-out: Activity
[14] = system: SNB-19; experiment: Cytotoxicity against human SNB19 cells assessed as cell growth at 80 nM by sulforhodamine B assay relative to control; format: functional; conditions: read-out: Activity
[15] = system: HCT-15; experiment: Cytotoxicity against human HCT15 cells assessed as cell growth at 8 uM by sulforhodamine B assay relative to control; format: functional; conditions: read-out: Activity
[16] = system: A549; experiment: Cytotoxicity against human A549 cells assessed as cell growth at 80 nM by sulforhodamine B assay relative to control; format: functional; conditions: read-out: Activity; outline: as §1
[17] = system: SNB-19; experiment: Cytotoxicity against human SNB19 cells assessed as cell growth at 800 nM by sulforhodamine B assay relative to control; format: functional; conditions: read-out: Activity
[18] = system: MOLT-4; experiment: Cytotoxicity against human MOLT4 cells assessed as cell growth at 8 nM by sulforhodamine B assay relative to control; format: functional; conditions: read-out: Activity
[19] = system: MCF7; experiment: Cytotoxicity against human MCF7 cells assessed as cell growth at 8 nM by sulforhodamine B assay relative to control; format: functional; conditions: read-out: Activity
[20] = system: UO-31; experiment: Cytotoxicity against human UO31 cells assessed as cell growth at 80 nM by sulforhodamine B assay relative to control; format: functional; conditions: read-out: Activity
[21] = system: HOP-62; experiment: Cytotoxicity against human HOP62 cells assessed as cell growth at 80 nM by sulforhodamine B assay relative to control; format: functional; conditions: read-out: Activity
[22] = system: SF-268; experiment: Cytotoxicity against human SF268 cells assessed as cell growth at 8 nM by sulforhodamine B assay relative to control; format: functional; conditions: read-out: Activity
[23] = system: LOX IMVI; experiment: Cytotoxicity against human LOXIMVI cells assessed as cell growth at 8 uM by sulforhodamine B assay relative to control; format: functional; conditions: read-out: Activity
[24] = system: NCI-H322M; experiment: Cytotoxicity against human NCI-H322M cells by sulforhodamine B assay; format: functional; outline: as §2
[25] = system: HL-60(TB); experiment: Cytotoxicity against human HL-60(TB) cells assessed as cell growth at 800 nM by sulforhodamine B assay relative to control; format: functional; conditions: read-out: Activity
[26] = system: UACC-257; experiment: Cytotoxicity against human UACC257 cells assessed as cell growth at 8 nM by sulforhodamine B assay relative to control; format: functional; conditions: read-out: Activity
[27] = system: LOX IMVI; experiment: Cytotoxicity against human LOXIMVI cells assessed as cell growth at 800 nM by sulforhodamine B assay relative to control; format: functional; conditions: read-out: Activity
[28] = system: TK-10; experiment: Cytotoxicity against human TK10 cells assessed as cell growth at 80 uM by sulforhodamine B assay relative to control; format: functional; conditions: read-out: Activity
[29] = system: KM12; experiment: Cytotoxicity against human KM12 cells assessed as cell growth at 8 uM by sulforhodamine B assay relative to control; format: functional; conditions: read-out: Activity
[30] = system: IGROV-1; experiment: Cytotoxicity against human IGROV1 cells assessed as cell growth at 80 uM by sulforhodamine B assay relative to control; format: functional; conditions: read-out: Activity
[31] = system: Fusarium sp.; experiment: Antimicrobial activity against Fusarium sp. by CLSI method; format: functional, organism-based
[32] = system: SW-620; experiment: Cytotoxicity against human SW620 cells assessed as cell growth at 8 uM by sulforhodamine B assay relative to control; format: functional; conditions: read-out: Activity
[33] = system: Mus musculus; experiment: Acute toxicity in athymic nude mouse assessed as mortality at 12.5 mg/kg, […]; format: organism-based; parameters: dose 12.5 mg/kg, route intraperitoneal; conditions: in vivo, ip, 576 h
[34] = system: HL-60(TB); experiment: Cytotoxicity against human HL-60(TB) cells assessed as cell growth at 80 nM by sulforhodamine B assay relative to control; format: functional; conditions: read-out: Activity
[35] = system: NCI-H23; experiment: Antitumor activity against human NCI-H23 cells xenografted in mouse assessed as tumor cell killing at 4.7 mg/kg, ip qd for 4 days by MTT assay; format: functional, organism-based; parameters: dose 4.7 mg/kg
Outline: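 Hollow-fiber assay in mice. Tumor lines were grown in RPMI-1640 with 10% FBS and 2 mM glutamine. Cells at 2 × 10^6 cells/ml were loaded into 1 mm PVDF fibers (500,000 Da cutoff), heat-sealed at 2 cm and held 24–48 h at 37 °C, 5% CO2 before implantation. Compound was given IP. Fibers were collected the day after the fourth treatment for MTT (OD 540 nm, group means). A ≥50% cut in percent net growth versus vehicle counted as positive.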

[36] = system: HOP-92; experiment: Cytotoxicity against human HOP92 cells assessed as cell growth at 800 nM by sulforhodamine B assay relative to control; format: functional; conditions: read-out: Activity
[37] = system: RXF 393; experiment: Cytotoxicity against human RXF393 cells assessed as cell growth at 800 nM by sulforhodamine B assay relative to control; format: functional; conditions: read-out: Activity
[38] = system: NCI-H23; experiment: Cytotoxicity against human NCI-H23 cells assessed as cell growth at 80 nM by sulforhodamine B assay relative to control; format: functional; conditions: read-out: Activity
[39] = system: A549; experiment: Cytotoxicity against human A549 cells assessed as cell growth at 8 uM by sulforhodamine B assay relative to control; format: functional; conditions: read-out: Activity; outline: as §1

SMILES: C/C=C1\NC(=O)[C@H](Cc2ccccc2)NC(=O)[C@@H](C(C)C)NC(=O)[C@@H]([C@@H](C)CC)NC(=O)[C@H](NC(=O)[C@H](NC(=O)[C@H](CCCNCc2ccc(N3CCOCC3)cc2)NC(=O)[C@H]2CCCN2C(=O)[C@H](NC(=O)[C@@H](NC(=O)[C@@H](NC(=O)[C@H](NC(=O)CCCC(C)C)C(C)C)[C@@H](C)O)C(C)C)C(C)C)[C@@H](C)CC)[C@@H](C)OC(=O)[C@H](C(C)C)NC1=O
- growth at 80 µM [1]: -76%
- growth at 0.008 µM [2]: 118%
- growth at 80 µM [3]: -61%
- growth at 8 µM [4]: -81%
- growth at 0.008 µM [5]: 105%
- IC50 [6]: 5000 nM
- MFC [6]: 20 µM (≈ 33.1 µg/mL)
- MIC [6]: 10 µM (≈ 16.5 µg/mL)
- GI50 [7]: 1380 nM
- LC50 [7]: 4680 nM
- TGI ([7]; read-out: pTGI (converted)): 2570 nM
- growth at 0.008 µM [8]: 101%
- growth at 0.008 µM [9]: 86%
- growth at 80 µM [10]: 7%
- GI50 [11]: 20400 nM
- LC50 [11]: > 75900 nM
- TGI ([11]; read-out: pTGI): > 75900 nM
- GI50 [12]: 1580 nM
- LC50 [12]: 7410 nM
- TGI ([12]; read-out: pTGI (converted)): 3470 nM
- growth at 8 µM [13]: -47%
- growth at 0.08 µM [14]: 102%
- growth at 8 µM [15]: -82%
- growth at 0.08 µM [16]: 102%
- growth at 0.8 µM [17]: 90%
- growth at 0.008 µM [18]: 103%
- growth at 0.008 µM [19]: 102%
- growth at 0.08 µM [20]: 104%
- growth at 0.08 µM [21]: 103%
- growth at 0.008 µM [22]: 98%
- growth at 8 µM [23]: 20%
- GI50 ([24]; read-out: GI50): 133 nM
- TGI ([24]; read-out: TGI): 264 nM
- GI50 ([24]; read-out: pGI50 (converted)): 132 nM
- TGI ([24]; read-out: pTGI (converted)): 263 nM
- growth at 0.8 µM [25]: 93%
- growth at 0.008 µM [26]: 101%
- growth at 0.8 µM [27]: 100%
- growth at 80 µM [28]: -56%
- growth at 8 µM [29]: -48%
- growth at 80 µM [30]: -30%
- Activity [31]: Active
- growth at 8 µM [32]: -98%
- Activity [33]: Non-toxic
- growth at 0.08 µM [34]: 96%
- Activity [35]: inactive
- growth at 0.8 µM [36]: 79%
- growth at 0.8 µM [37]: 97%
- growth at 0.08 µM [38]: 99%
- growth at 8 µM [39]: -65%
